# Reference: ChEMBL document CHEMBL5724801, “EUbOPEN Chemogenomics Library - Multiplex” (2024)
# “And” between values parts separate entries of the source, which are not always exact repeats. Equal values may be shown once.
# Tested on: U2OS
# Experiment: Multiplex assay against U2OS
# Assay type: toxicity, cell-based
# Details: human
# How it was run: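 Compound was added to live cells that had been stained at seeding with Hoechst33342, BioTracker Green Microtubule Cytoskeleton Dye, MitoTracker Red and Annexin V Alexa Fluor 680, and imaging followed on a CQ1 microscope at 37°C and 5% CO2. CellPathfinder machine-learning gating divided cells into Hoechst high-intensity objects or normal cells, normal cells into healthy, pyknosed or fragmented nuclei, and pyknosed cells into mitotic or apoptotic. Tubulin, mitochondrial-mass and membrane-permeability phenotypes are per cents of healthy-nucleus cells.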
# [1] = 12 h, 1 µM, compound concentration 1 uM
# [2] = 12 h, 10 µM, compound concentration 10 uM
# [3] = 24 h, 1 µM, compound concentration 1 uM
# [4] = 24 h, 10 µM, compound concentration 10 uM
# [5] = 48 h, 1 µM, compound concentration 1 uM
# [6] = 48 h, 10 µM, compound concentration 10 uM
compound,measurement,setting,value
CCCCCCNC(=O)Nc1ccc(S(=O)(=O)Nc2ccc(CCNC[C@H](O)COc3ccc(O)cc3)cc2)cc1 [L-755507],Population Apoptotic (%),[1],86% and 100%
same,Population Fragmented Nuclei (%),[1],22% and 18%
same,Population Healthy Nuclei (%),[1],67% and 75%
same,Population Hoechst High Intensity Objects (%),[1],4% and 0%
same,Population Membrane Permeable-Phenotype (%),[1],4% and 10%
same,Population Mitochondria Different-Phenotype (%),[1],4% and 1%
same,Population Mitotic Cells (%),[1],13% and 0%
same,Population Normal (%),[1],95% and 99%
same,Population Pyknosed Nuclei (%),[1],9% and 5%
same,Population Tubulin-Different-Phenotype (%),[1],4% and 5%
same,Total Cell Count,[1],231 and 120
same,Population Apoptotic (%),[2],60% and 72%
same,Population Fragmented Nuclei (%),[2],31% and 19%
same,Population Healthy Nuclei (%),[2],59% and 72%
same,Population Hoechst High Intensity Objects (%),[2],3% and 2%
same,Population Membrane Permeable-Phenotype (%),[2],13% and 19%
same,Population Mitochondria Different-Phenotype (%),[2],11% and 15%
same,Population Mitotic Cells (%),[2],40% and 27%
same,Population Normal (%),[2],96% and 97%
same,Population Pyknosed Nuclei (%),[2],9% and 8%
same,Population Tubulin-Different-Phenotype (%),[2],10% and 15%
same,Total Cell Count,[2],282 and 140
same,Population Apoptotic (%),[3],83% and 92%
same,Population Fragmented Nuclei (%),[3],22% and 23%
same,Population Healthy Nuclei (%),[3],66% and 67%
same,Population Hoechst High Intensity Objects (%),[3],4% and 2%
same,Population Membrane Permeable-Phenotype (%),[3],5% and 11%
same,Population Mitochondria Different-Phenotype (%),[3],5% and 1%
same,Population Mitotic Cells (%),[3],16% and 7%
same,Population Normal (%),[3],95% and 97%
same,Population Pyknosed Nuclei (%),[3],11% and 9%
same,Population Tubulin-Different-Phenotype (%),[3],3% and 5%
same,Total Cell Count,[3],285 and 143
same,Population Apoptotic (%),[4],85% and 88%
same,Population Fragmented Nuclei (%),[4],25% and 14%
same,Population Healthy Nuclei (%),[4],65% and 79%
same,Population Hoechst High Intensity Objects (%),[4],2%
same,Population Membrane Permeable-Phenotype (%),[4],7% and 9%
same,Population Mitochondria Different-Phenotype (%),[4],4% and 5%
same,Population Mitotic Cells (%),[4],14% and 11%
same,Population Normal (%),[4],97%
same,Population Pyknosed Nuclei (%),[4],9% and 6%
same,Population Tubulin-Different-Phenotype (%),[4],3% and 6%
same,Total Cell Count,[4],307 and 149
same,Population Apoptotic (%),[5],78% and 91%
same,Population Fragmented Nuclei (%),[5],14% and 26%
same,Population Healthy Nuclei (%),[5],74% and 61%
same,Population Hoechst High Intensity Objects (%),[5],1% and 4%
same,Population Membrane Permeable-Phenotype (%),[5],6% and 12%
same,Population Mitochondria Different-Phenotype (%),[5],3% and 5%
same,Population Mitotic Cells (%),[5],21% and 8%
same,Population Normal (%),[5],98% and 95%
same,Population Pyknosed Nuclei (%),[5],11% and 12%
same,Population Tubulin-Different-Phenotype (%),[5],3% and 6%
same,Total Cell Count,[5],422 and 188
same,Population Apoptotic (%),[6],80% and 94%
same,Population Fragmented Nuclei (%),[6],19% and 13%
same,Population Healthy Nuclei (%),[6],70% and 78%
same,Population Hoechst High Intensity Objects (%),[6],2% and 1%
same,Population Membrane Permeable-Phenotype (%),[6],7%
same,Population Mitochondria Different-Phenotype (%),[6],2% and 3%
same,Population Normal (%),[6],97% and 98%
same,Population Pyknosed Nuclei (%),[6],9% and 7%
same,Population Tubulin-Different-Phenotype (%),[6],4% and 6%
same,Total Cell Count,[6],419 and 242
COCCCN1CCC(NC(=O)c2cc(Cl)c(N)c3c2OCC3)CC1 [PRUCALOPRIDE],Population Apoptotic (%),[1],84% and 87%
same,Population Fragmented Nuclei (%),[1],30% and 21%
same,Population Healthy Nuclei (%),[1],63% and 71%
same,Population Hoechst High Intensity Objects (%),[1],1% and 0%
same,Population Membrane Permeable-Phenotype (%),[1],7% and 12%
same,Population Mitochondria Different-Phenotype (%),[1],3% and 7%
same,Population Mitotic Cells (%),[1],15% and 12%
same,Population Normal (%),[1],98% and 99%
same,Population Pyknosed Nuclei (%),[1],6% and 7%
same,Population Tubulin-Different-Phenotype (%),[1],4% and 8%
same,Total Cell Count,[1],207 and 110
same,Population Apoptotic (%),[2],68% and 47%
same,Population Fragmented Nuclei (%),[2],22% and 13%
same,Population Healthy Nuclei (%),[2],63% and 73%
same,Population Hoechst High Intensity Objects (%),[2],3% and 2%
same,Population Membrane Permeable-Phenotype (%),[2],4% and 1%
same,Population Mitochondria Different-Phenotype (%),[2],0% and 1%
same,Population Mitotic Cells (%),[2],31% and 52%
same,Population Normal (%),[2],96% and 97%
same,Population Pyknosed Nuclei (%),[2],13% and 12%
same,Population Tubulin-Different-Phenotype (%),[2],2% and 1%
same,Total Cell Count,[2],238 and 140
same,Population Apoptotic (%),[3],80%
same,Population Fragmented Nuclei (%),[3],26% and 23%
same,Population Healthy Nuclei (%),[3],65% and 69%
same,Population Hoechst High Intensity Objects (%),[3],2% and 1%
same,Population Membrane Permeable-Phenotype (%),[3],5% and 8%
same,Population Mitochondria Different-Phenotype (%),[3],3% and 4%
same,Population Mitotic Cells (%),[3],20%
same,Population Normal (%),[3],97% and 98%
same,Population Pyknosed Nuclei (%),[3],8% and 7%
same,Population Tubulin-Different-Phenotype (%),[3],5% and 7%
same,Total Cell Count,[3],247 and 132
same,Population Apoptotic (%),[4],87% and 77%
same,Population Fragmented Nuclei (%),[4],23% and 12%
same,Population Healthy Nuclei (%),[4],64% and 76%
same,Population Hoechst High Intensity Objects (%),[4],4% and 1%
same,Population Membrane Permeable-Phenotype (%),[4],5% and 3%
same,Population Mitochondria Different-Phenotype (%),[4],2%
same,Population Mitotic Cells (%),[4],12% and 22%
same,Population Normal (%),[4],95% and 98%
same,Population Pyknosed Nuclei (%),[4],12% and 11%
same,Population Tubulin-Different-Phenotype (%),[4],4% and 3%
same,Total Cell Count,[4],280 and 161
same,Population Apoptotic (%),[5],85% and 86%
same,Population Fragmented Nuclei (%),[5],20%
same,Population Healthy Nuclei (%),[5],73% and 67%
same,Population Hoechst High Intensity Objects (%),[5],3% and 2%
same,Population Membrane Permeable-Phenotype (%),[5],3% and 11%
same,Population Mitochondria Different-Phenotype (%),[5],1% and 6%
same,Population Mitotic Cells (%),[5],14% and 13%
same,Population Normal (%),[5],96% and 97%
same,Population Pyknosed Nuclei (%),[5],6% and 11%
same,Population Tubulin-Different-Phenotype (%),[5],3% and 9%
same,Total Cell Count,[5],352 and 199
same,Population Apoptotic (%),[6],88% and 90%
same,Population Fragmented Nuclei (%),[6],17% and 11%
same,Population Healthy Nuclei (%),[6],69% and 79%
same,Population Hoechst High Intensity Objects (%),[6],1%
same,Population Membrane Permeable-Phenotype (%),[6],5% and 3%
same,Population Mitochondria Different-Phenotype (%),[6],2% and 3%
same,Population Mitotic Cells (%),[6],11% and 9%
same,Population Normal (%),[6],98%
same,Population Pyknosed Nuclei (%),[6],12% and 9%
same,Population Tubulin-Different-Phenotype (%),[6],2% and 1%
same,Total Cell Count,[6],347 and 245
c1ccc2nc(N3CCNCC3)ccc2c1 [QUIPAZINE],Population Apoptotic (%),[1],38.46% and 42.86%
same,Population Fragmented Nuclei (%),[1],2.12% and 3.18%
same,Population Healthy Nuclei (%),[1],85.61% and 83.44%
same,Population Hoechst High Intensity Objects (%),[1],0%
same,Population Membrane Permeable-Phenotype (%),[1],0.28% and 1.53%
same,Population Mitotic Cells (%),[1],61.54% and 57.14%
same,Population Normal (%),[1],100%
same,Population Pyknosed Nuclei (%),[1],12.26% and 13.38%
same,Population Tubulin-Different-Phenotype (%),[1],0.28% and 0%
same,Total Cell Count,[1],424 and 157
same,Population Apoptotic (%),[2],41.67% and 21.05%
same,Population Fragmented Nuclei (%),[2],2.14% and 2.94%
same,Population Healthy Nuclei (%),[2],88.24% and 85.88%
same,Population Hoechst High Intensity Objects (%),[2],0%
same,Population Membrane Permeable-Phenotype (%),[2],2.12% and 2.05%
same,Population Mitochondria Different-Phenotype (%),[2],0.61% and 9.59%
same,Population Mitotic Cells (%),[2],58.33% and 78.95%
same,Population Normal (%),[2],100%
same,Population Pyknosed Nuclei (%),[2],9.63% and 11.18%
same,Population Tubulin-Different-Phenotype (%),[2],1.21% and 0%
same,Total Cell Count,[2],374 and 170
same,Population Apoptotic (%),[3],52.86% and 39.13%
same,Population Fragmented Nuclei (%),[3],0.69% and 1.94%
same,Population Healthy Nuclei (%),[3],87.26% and 86.89%
same,Population Hoechst High Intensity Objects (%),[3],0.17% and 0%
same,Population Membrane Permeable-Phenotype (%),[3],0.79% and 3.91%
same,Population Mitochondria Different-Phenotype (%),[3],0.39% and 6.7%
same,Population Mitotic Cells (%),[3],47.14% and 60.87%
same,Population Normal (%),[3],99.83% and 100%
same,Population Pyknosed Nuclei (%),[3],12.05% and 11.17%
same,Population Tubulin-Different-Phenotype (%),[3],1.38% and 0%
same,Total Cell Count,[3],582 and 206
same,Population Apoptotic (%),[4],40.82% and 48%
same,Population Fragmented Nuclei (%),[4],0.76% and 0%
same,Population Healthy Nuclei (%),[4],89.87% and 89.41%
same,Population Hoechst High Intensity Objects (%),[4],0%
same,Population Membrane Permeable-Phenotype (%),[4],1.06% and 3.32%
same,Population Mitochondria Different-Phenotype (%),[4],0.43% and 6.16%
same,Population Mitotic Cells (%),[4],59.18% and 52%
same,Population Normal (%),[4],100%
same,Population Pyknosed Nuclei (%),[4],9.37% and 10.59%
same,Population Tubulin-Different-Phenotype (%),[4],1.28% and 0%
same,Total Cell Count,[4],523 and 236
same,Population Apoptotic (%),[5],43.56% and 50%
same,Population Fragmented Nuclei (%),[5],2.56% and 1.98%
same,Population Healthy Nuclei (%),[5],88.55% and 87.25%
same,Population Hoechst High Intensity Objects (%),[5],0%
same,Population Membrane Permeable-Phenotype (%),[5],0.9% and 1.95%
same,Population Mitochondria Different-Phenotype (%),[5],0.2% and 3.9%
same,Population Mitotic Cells (%),[5],56.44% and 50%
same,Population Normal (%),[5],100%
same,Population Pyknosed Nuclei (%),[5],8.9% and 10.76%
same,Population Tubulin-Different-Phenotype (%),[5],0.9% and 0.32%
same,Population Apoptotic (%),[6],39.47% and 52.17%
same,Population Fragmented Nuclei (%),[6],3.42% and 0.25%
same,Population Healthy Nuclei (%),[6],89.16% and 94.06%
same,Population Hoechst High Intensity Objects (%),[6],0% and 0.25%
same,Population Membrane Permeable-Phenotype (%),[6],0.99% and 2.63%
same,Population Mitochondria Different-Phenotype (%),[6],0.11% and 1.84%
same,Population Mitotic Cells (%),[6],60.53% and 47.83%
same,Population Normal (%),[6],100% and 99.75%
same,Population Pyknosed Nuclei (%),[6],7.42% and 5.69%
same,Population Tubulin-Different-Phenotype (%),[6],1.42% and 0.79%
same,Total Cell Count,[6],1024 and 405
